Experimental data from ChEMBL document CHEMBL1141029, “Allosteric inhibitors of Akt1 and Akt2: discovery of [1,2,4]triazolo[3,4-f][1,6]naphthyridines with potent and balanced activity” (Bioorg Med Chem Lett, 2009).

Key:
[1] = Drug level in blood of nude mouse xenografted with […] at 10 mg/mL after 20 hrs; assay type: ADME, tissue-based; settings: whole blood, read-out: Drug uptake
Mus musculus [2] = experiment: Inhibition of Akt1 phosphorylation in lung of nude mouse xenografted with C33a cells at 70 mg/mL administered through mini-pump after 20 hrs by IP kinase assay; assay type: functional; settings: in the assay text read “10 mg/mL” for “70 mg/mL”
[3] = target: Voltage-gated inwardly rectifying potassium channel KCNH2 (Homo sapiens, UniProt Q12809); experiment: Inhibition of human ERG expressed in HEK cells by competitive radioligand binding assay; assay type: cell-based, HEK293
Mus musculus [4] = experiment: Inhibition of Akt2 phosphorylation in lung of nude mouse xenografted with C33a cells at 10 mg/mL administered through mini-pump after 20 hrs by IP kinase assay; assay type: functional
[5] = target: T1, RAC-beta serine/threonine-protein kinase (Homo sapiens, UniProt P31751); experiment: Inhibition of human cloned Akt2 expressed in Drosophila S2 cells by HTRF assay; assay type: cell-based
[6] = target: T2, RAC-alpha serine/threonine-protein kinase (Homo sapiens, UniProt P31749); experiment: Inhibition of human cloned Akt1 expressed in Drosophila S2 cells by HTRF assay; assay type: cell-based
[7] = Inhibition of PKC
[8] = target: T1, RAC-beta serine/threonine-protein kinase; experiment: Inhibition of Akt2 by cell based assay
[9] = Inhibition of PKA
[10] = target: T2, RAC-alpha serine/threonine-protein kinase; experiment: Inhibition of Akt1 by cell based assay
[11] = target: T3, Serine/threonine-protein kinase Sgk1 (Homo sapiens, UniProt O00141); experiment: Inhibition of SGK
T3 sequence (O00141 whole entry): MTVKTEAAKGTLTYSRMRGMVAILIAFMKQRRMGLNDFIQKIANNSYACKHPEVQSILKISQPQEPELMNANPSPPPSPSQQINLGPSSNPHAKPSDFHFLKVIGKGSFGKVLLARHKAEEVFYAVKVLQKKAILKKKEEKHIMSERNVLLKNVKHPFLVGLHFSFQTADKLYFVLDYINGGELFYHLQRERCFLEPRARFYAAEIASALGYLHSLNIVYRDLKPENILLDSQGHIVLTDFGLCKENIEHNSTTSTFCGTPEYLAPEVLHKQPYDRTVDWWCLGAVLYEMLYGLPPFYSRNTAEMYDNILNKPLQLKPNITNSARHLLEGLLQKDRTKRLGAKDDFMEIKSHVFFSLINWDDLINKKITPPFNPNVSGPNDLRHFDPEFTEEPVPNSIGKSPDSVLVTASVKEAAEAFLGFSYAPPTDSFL

Mus musculus [12] = experiment: Inhibition of Akt2 phosphorylation in lung of nude mouse xenografted with C33a cells at 18 mg/mL administered through mini-pump after 20 hrs by IP kinase assay; assay type: functional
How it was run: (§1)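 Nude mice bearing C33a cervical carcinoma tumours, 3 per concentration. Hydrochloride salt in 25% hydroxypropyl-b-cyclodextrin given by mini-pump at 8 µL/hr for 20 hrs, pump solution 70 or 18 mg/mL. Blood drawn for PK at 3, 6, 8, 11 and 20 h, so steady-state blood level is known. Euthanized at 20 h. Akt1 and Akt2 phosphorylation activity measured in lung as % inhibition.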

[13] = Drug level in blood of nude mouse xenografted with […] at 70 mg/mL after 20 hrs; assay type: ADME, tissue-based; settings: whole blood, read-out: Drug uptake; how it was run: as §1
Mus musculus [14] = experiment: Inhibition of Akt2 phosphorylation in lung of nude mouse xenografted with C33a cells at 70 mg/mL administered through mini-pump after 20 hrs by IP kinase assay; assay type: functional; how it was run: as §1
Mus musculus [15] = experiment: Inhibition of Akt1 phosphorylation in lung of nude mouse xenografted with C33a cells at 18 mg/mL administered through mini-pump after 20 hrs by IP kinase assay; assay type: functional; how it was run: as §1
[16] = Drug level in blood of nude mouse xenografted with […] at 18 mg/mL after 20 hrs; assay type: ADME, tissue-based; settings: whole blood, read-out: Drug uptake; how it was run: as §1

T2 sequence (P31749 whole entry): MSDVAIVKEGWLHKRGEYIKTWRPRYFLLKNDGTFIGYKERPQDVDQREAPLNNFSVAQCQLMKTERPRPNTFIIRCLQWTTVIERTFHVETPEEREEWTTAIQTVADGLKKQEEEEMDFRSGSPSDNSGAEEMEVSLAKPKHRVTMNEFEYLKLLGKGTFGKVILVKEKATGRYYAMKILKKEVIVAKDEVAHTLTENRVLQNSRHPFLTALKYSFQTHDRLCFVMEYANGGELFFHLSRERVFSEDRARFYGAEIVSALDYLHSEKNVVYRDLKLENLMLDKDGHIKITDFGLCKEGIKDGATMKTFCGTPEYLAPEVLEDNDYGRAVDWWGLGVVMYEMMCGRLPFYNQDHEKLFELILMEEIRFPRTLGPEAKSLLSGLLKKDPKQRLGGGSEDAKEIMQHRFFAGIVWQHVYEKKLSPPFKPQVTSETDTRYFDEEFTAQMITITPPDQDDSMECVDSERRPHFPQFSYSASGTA
Voltage-gated inwardly rectifying potassium channel KCNH2, sequence (Q12809 whole entry): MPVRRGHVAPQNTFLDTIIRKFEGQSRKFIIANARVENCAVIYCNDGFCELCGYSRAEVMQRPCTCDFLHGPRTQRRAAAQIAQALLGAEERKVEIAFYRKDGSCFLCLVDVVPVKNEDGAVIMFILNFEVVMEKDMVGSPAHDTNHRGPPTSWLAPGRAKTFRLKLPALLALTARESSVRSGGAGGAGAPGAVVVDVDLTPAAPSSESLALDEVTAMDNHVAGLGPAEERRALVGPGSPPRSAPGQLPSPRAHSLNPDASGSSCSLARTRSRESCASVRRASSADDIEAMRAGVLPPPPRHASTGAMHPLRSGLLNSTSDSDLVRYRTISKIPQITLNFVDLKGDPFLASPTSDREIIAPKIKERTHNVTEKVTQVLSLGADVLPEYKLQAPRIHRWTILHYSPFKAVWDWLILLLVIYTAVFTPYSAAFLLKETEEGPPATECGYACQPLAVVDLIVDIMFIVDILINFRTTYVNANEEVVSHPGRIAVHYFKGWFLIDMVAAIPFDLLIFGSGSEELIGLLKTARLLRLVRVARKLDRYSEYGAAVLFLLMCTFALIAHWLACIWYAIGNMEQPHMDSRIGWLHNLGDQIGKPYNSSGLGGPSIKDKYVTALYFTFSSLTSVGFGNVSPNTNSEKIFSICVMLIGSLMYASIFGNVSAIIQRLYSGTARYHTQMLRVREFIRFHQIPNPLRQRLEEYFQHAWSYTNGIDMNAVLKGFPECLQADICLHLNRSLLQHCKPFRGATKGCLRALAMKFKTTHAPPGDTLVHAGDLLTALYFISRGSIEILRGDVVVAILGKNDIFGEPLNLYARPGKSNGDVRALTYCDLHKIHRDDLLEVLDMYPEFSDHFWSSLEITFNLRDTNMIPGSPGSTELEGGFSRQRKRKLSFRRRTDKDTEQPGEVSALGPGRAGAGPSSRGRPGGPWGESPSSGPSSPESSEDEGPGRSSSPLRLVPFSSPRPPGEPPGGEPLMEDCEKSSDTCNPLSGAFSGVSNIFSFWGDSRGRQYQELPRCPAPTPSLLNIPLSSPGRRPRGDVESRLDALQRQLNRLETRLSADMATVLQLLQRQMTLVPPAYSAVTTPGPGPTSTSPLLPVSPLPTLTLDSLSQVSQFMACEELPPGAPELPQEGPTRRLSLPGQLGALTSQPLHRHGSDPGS
T1 sequence (P31751 whole entry): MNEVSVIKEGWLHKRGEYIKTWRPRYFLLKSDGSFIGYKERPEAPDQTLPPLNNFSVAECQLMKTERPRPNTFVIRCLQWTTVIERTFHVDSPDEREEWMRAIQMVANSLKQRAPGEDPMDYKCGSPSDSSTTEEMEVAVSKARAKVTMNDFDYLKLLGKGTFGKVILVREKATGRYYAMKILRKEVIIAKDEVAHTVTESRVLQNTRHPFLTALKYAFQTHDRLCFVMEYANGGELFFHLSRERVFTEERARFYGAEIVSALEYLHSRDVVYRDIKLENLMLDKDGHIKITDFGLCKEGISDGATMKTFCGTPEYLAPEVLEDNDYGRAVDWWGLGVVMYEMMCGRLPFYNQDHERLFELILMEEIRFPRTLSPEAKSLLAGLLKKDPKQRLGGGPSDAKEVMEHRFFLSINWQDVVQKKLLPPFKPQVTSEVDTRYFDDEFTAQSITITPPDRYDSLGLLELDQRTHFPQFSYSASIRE

SMILES: O=c1[nH]ccc2nc(-c3ccc(CN4CCC(c5n[nH]c(-c6ccccn6)n5)CC4)cc3)c(-c3ccccc3)cc12
- concentration at 20 h [1]: 3000 nM
- inhibition (INH) (Mus musculus [2]): 85%
- IC50 [3]: 5610 nM
- inhibition (INH) (Mus musculus [4]): 4%

SMILES: CN1CCN(Cc2nnc3c4cc(-c5ccccc5)c(-c5ccc(CN6CCC(c7n[nH]c(-c8ccccn8)n7)CC6)cc5)nc4ccn23)CC1
- IC50 [5]: 55.1 nM
- IC50 [6]: 9.9 nM
- IC50 [7]: > 50000 nM
- IC50 [8]: 376 nM
- IC50 [9]: > 50000 nM
- IC50 [10]: 62.5 nM
- IC50 [11]: > 50000 nM

SMILES: Sc1nnc2c3cc(-c4ccccc4)c(-c4ccc(CN5CCC(c6n[nH]c(-c7ccccn7)n6)CC5)cc4)nc3ccn12
- IC50 [5]: 10.4 nM
- IC50 [6]: 10 nM
- IC50 [7]: > 50000 nM
- IC50 [8]: 108 nM
- IC50 [9]: > 50000 nM
- IC50 [10]: 17 nM
- IC50 [11]: > 50000 nM

SMILES: Cc1nnc2c3cc(-c4ccccc4)c(-c4ccc(CN5CCC(c6n[nH]c(-c7ccccn7)n6)CC5)cc4)nc3ccn12
- IC50 [5]: 14.6 nM
- IC50 [6]: 4.6 nM
- IC50 [7]: > 50000 nM
- IC50 [8]: 177 nM
- IC50 [9]: > 50000 nM
- IC50 [10]: 24.6 nM
- IC50 [11]: > 50000 nM

SMILES: c1ccc(-c2cc3c(ccn4cnnc34)nc2-c2ccc(CN3CCC(c4n[nH]c(-c5ccccn5)n4)CC3)cc2)cc1
- inhibition (INH) (Mus musculus [12]): 41%
- IC50 [6]: 4 nM
- IC50 [7]: > 50000 nM
- IC50 [8]: 41 nM
- IC50 [3]: > 10000 nM
- concentration at 20 h [13]: 1700 nM
- IC50 [9]: > 50000 nM
- inhibition (INH) (Mus musculus [14]): 35%
- inhibition (INH) (Mus musculus [15]): 92%
- concentration at 20 h [16]: 1800 nM
- IC50 [10]: 5 nM
- IC50 [11]: > 50000 nM

SMILES: ClCc1nnc2c3cc(-c4ccccc4)c(-c4ccc(CN5CCC(c6n[nH]c(-c7ccccn7)n6)CC5)cc4)nc3ccn12
- IC50 [5]: 10.5 nM
- IC50 [6]: 26.7 nM
- IC50 [7]: > 50000 nM
- IC50 [8]: 483 nM
- IC50 [3]: 2020 nM
- IC50 [9]: > 50000 nM
- IC50 [10]: 113 nM
- IC50 [11]: > 50000 nM

SMILES: Nc1nnc2c3cc(-c4ccccc4)c(-c4ccc(CN5CCC(c6n[nH]c(-c7ccccn7)n6)CC5)cc4)nc3ccn12
- IC50 [5]: 9.4 nM
- IC50 [6]: 2.8 nM
- IC50 [7]: > 50000 nM
- IC50 [8]: 47.7 nM
- IC50 [9]: > 50000 nM
- IC50 [10]: 18.1 nM
- IC50 [11]: > 50000 nM

SMILES: Oc1nnc2c3cc(-c4ccccc4)c(-c4ccc(CN5CCC(c6n[nH]c(-c7ccccn7)n6)CC5)cc4)nc3ccn12
- IC50 [5]: 6.7 nM
- IC50 [6]: 2.6 nM
- IC50 [7]: > 50000 nM
- IC50 [8]: 168 nM
- IC50 [3]: 5310 nM
- IC50 [9]: > 50000 nM
- IC50 [10]: 27 nM
- IC50 [11]: > 50000 nM

SMILES: OCCNCc1nnc2c3cc(-c4ccccc4)c(-c4ccc(CN5CCC(c6n[nH]c(-c7ccccn7)n6)CC5)cc4)nc3ccn12
- IC50 [5]: 77.9 nM
- IC50 [6]: 17 nM
- IC50 [7]: > 50000 nM
- IC50 [8]: 251 nM
- IC50 [9]: > 50000 nM
- IC50 [10]: 41.8 nM
- IC50 [11]: > 50000 nM

SMILES: Nc1nnc2c3cc(-c4ccccc4)c(-c4ccc(CN5CCC(n6cnc(-c7ccccn7)c6)CC5)cc4)nc3ccn12
- IC50 [5]: 2.8 nM
- IC50 [6]: 3.3 nM
- IC50 [8]: 74.8 nM
- IC50 [10]: 18.3 nM

SMILES: NC(=O)Nc1nnc2c3cc(-c4ccccc4)c(-c4ccc(CN5CCC(c6n[nH]c(-c7ccccn7)n6)CC5)cc4)nc3ccn12
- IC50 [5]: 24.1 nM
- IC50 [6]: 8.5 nM
- IC50 [7]: > 50000 nM
- IC50 [8]: 1210 nM
- IC50 [9]: > 50000 nM
- IC50 [10]: 265 nM
- IC50 [11]: > 50000 nM
